Source: ChEMBL document CHEMBL1221323, “Iodination of verapamil for a stronger induction of death, through GSH efflux, of cancer cells overexpressing MRP1” (Bioorg Med Chem, 2010)
pIC50: −log10 of the molar value.

Legend:
BHK-21 [1] = assay: Cytotoxicity against hamster BHK21 cells expressing MRP1 after 96 hrs by MTT assay; type: functional, cell-based; conditions: Mesocricetus auratus, BHK-21, 96 h
Procedure, shortened: (§1)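 Cells plated at 1.0 × 10⁴/well and grown 17 h, then exposed to compound diluted in complete medium (0.5% DMSO) for 96 h at 37 °C, 5% CO₂. MTT at 0.5 mg/mL added for 4 h, dye removed, formazan dissolved in isopropanol, absorbance read at 570 nm. IC50 taken from sigmoidal fits of triplicate dose–response curves.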

BHK-21 [2] = assay: Cytotoxicity against hamster BHK21 cells after 96 hrs by MTT assay; type: functional, cell-based; conditions: Mesocricetus auratus, BHK-21, 96 h; procedure, shortened: as §1
[3] = target: T1, Multidrug resistance-associated protein 1 (Homo sapiens, UniProt P33527); assay: Inhibition of MRP1 expressed in hamster BHK21 cells assessed as reduction of GSH efflux at 5 uM after up to 50 to 60 mins; type: cell-based; conditions: bhk-21, 5 µM
T1 sequence (P33527 whole entry): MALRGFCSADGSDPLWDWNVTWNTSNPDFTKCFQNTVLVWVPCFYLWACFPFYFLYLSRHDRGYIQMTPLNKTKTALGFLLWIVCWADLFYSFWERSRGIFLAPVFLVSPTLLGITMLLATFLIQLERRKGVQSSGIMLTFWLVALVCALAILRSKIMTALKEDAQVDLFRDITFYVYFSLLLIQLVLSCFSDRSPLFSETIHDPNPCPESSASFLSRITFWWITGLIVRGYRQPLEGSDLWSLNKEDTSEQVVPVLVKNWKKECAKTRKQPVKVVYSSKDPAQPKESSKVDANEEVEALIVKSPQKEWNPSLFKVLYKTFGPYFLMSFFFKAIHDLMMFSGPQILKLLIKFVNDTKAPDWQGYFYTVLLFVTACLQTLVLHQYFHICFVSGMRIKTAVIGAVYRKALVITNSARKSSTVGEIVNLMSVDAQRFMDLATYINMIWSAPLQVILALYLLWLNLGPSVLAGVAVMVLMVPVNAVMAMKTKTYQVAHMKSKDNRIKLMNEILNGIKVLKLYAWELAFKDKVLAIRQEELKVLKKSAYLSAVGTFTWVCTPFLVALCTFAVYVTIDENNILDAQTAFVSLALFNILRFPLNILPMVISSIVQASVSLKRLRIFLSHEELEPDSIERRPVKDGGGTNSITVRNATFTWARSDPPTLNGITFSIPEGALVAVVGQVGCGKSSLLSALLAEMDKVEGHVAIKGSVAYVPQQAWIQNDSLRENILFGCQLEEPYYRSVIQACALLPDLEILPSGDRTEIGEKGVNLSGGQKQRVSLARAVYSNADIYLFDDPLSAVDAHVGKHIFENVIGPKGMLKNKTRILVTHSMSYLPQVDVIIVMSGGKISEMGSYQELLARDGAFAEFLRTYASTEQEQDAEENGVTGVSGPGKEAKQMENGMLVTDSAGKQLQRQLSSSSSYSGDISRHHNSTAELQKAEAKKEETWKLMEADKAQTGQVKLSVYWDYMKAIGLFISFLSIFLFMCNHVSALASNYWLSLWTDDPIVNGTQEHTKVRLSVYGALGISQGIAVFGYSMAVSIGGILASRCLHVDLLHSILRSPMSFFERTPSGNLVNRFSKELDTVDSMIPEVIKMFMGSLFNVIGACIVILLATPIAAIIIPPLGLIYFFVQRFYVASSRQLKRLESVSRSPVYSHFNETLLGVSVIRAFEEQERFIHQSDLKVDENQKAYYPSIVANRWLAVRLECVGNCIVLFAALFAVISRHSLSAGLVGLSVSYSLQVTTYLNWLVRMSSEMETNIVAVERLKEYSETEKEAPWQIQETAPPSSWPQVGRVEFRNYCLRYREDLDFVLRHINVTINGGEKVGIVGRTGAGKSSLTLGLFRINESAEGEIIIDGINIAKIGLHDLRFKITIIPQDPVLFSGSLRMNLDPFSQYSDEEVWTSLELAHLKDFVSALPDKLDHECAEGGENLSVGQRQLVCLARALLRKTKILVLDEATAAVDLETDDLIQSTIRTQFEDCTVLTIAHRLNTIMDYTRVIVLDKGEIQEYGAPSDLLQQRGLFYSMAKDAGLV
Procedure, shortened: (§2)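 Cells from the MRP1-transfected BHK-21 line (kept under methotrexate) were seeded at 1.0 × 10⁵/well, grown 17 h, then given 5 µM compound (DMSO ≤0.5%) for 10–120 min. Cells were washed in cold PBS and lysed in 0.1% Triton X-100. Total glutathione was measured by DTNB/NADPH/GSH reductase recycling (A412 kinetic, 2 min) and normalized to Bradford protein. Residual GSH is expressed as % of untreated cells; time to 50% loss is reported; triplicates.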

[4] = target: T1, Multidrug resistance-associated protein 1; assay: Inhibition of MRP1 expressed in hamster BHK21 cells assessed as reduction of GSH efflux at 5 uM after up to 120 mins; type: cell-based; conditions: bhk-21, 2 h; procedure, shortened: as §2

| SMILES | pIC50 (BHK-21 [1]) | pIC50 (BHK-21 [2]) | inhibition (INH) [3] | inhibition (INH) [4] |
| --- | --- | --- | --- | --- |
| COc1ccc(C(C#N)(CCCN(C)Cc2cc(I)c(O)c(I)c2)C(C)C)cc1OC (configuration not stated) | 5.18 | 4.56 |  |  |
| COc1ccc(C(C#N)(CCCN(C)CCCc2ccc(O)cc2)C(C)C)cc1OC (configuration not stated) | 4.68 | ≤ 4.00 | Not Active |  |
| COc1ccc(C(C#N)(CCCN(C)CCCc2ccc(O)c(I)c2)C(C)C)cc1OC (configuration not stated) | 5.03 | 5.03 |  |  |
| COc1ccc(C(C#N)(CCCN(C)CCCc2cc(I)c(O)c(I)c2)C(C)C)cc1OC (configuration not stated) | 5.22 | 4.48 |  |  |
| COc1ccc(C(C#N)(CCCN(C)Cc2ccc(O)cc2)C(C)C)cc1OC (configuration not stated) | 5.18 | 4.55 | Not Active |  |
| COc1ccc(C(C#N)(CCCN(C)Cc2ccc(O)c(I)c2)C(C)C)cc1OC (configuration not stated) | 4.89 | 4.85 |  |  |
| COc1ccc(C(C#N)(CCCNCCc2ccc(O)cc2)C(C)C)cc1OC (configuration not stated) | 4.42 | ≤ 4.00 |  |  |
| COc1ccc(C(C#N)(CCCNCCc2ccc(O)c(I)c2)C(C)C)cc1OC (configuration not stated) | 6.11 | 4.85 |  |  |
| COc1ccc(C(C#N)(CCCNCCc2cc(I)c(O)c(I)c2)C(C)C)cc1OC (configuration not stated) | 5.71 | 4.86 |  |  |
| COc1ccc(CCN(C)CCCC(C#N)(c2ccc(OC)c(OC)c2)C(C)C)cc1 (configuration not stated) | 4.76 | 4.47 |  | Not Active |
| COc1ccc(CCN(C)CCCC(C#N)(c2ccc(OC)c(OC)c2)C(C)C)cc1I (configuration not stated) | 5.33 | 4.89 |  | Not Active |
| COc1ccc(C(C#N)(CCCN(C)CCc2cc(I)c(OC)c(I)c2)C(C)C)cc1OC (configuration not stated) | 5.77 | 5.05 |  | Not Active |
| COc1ccc(C(C#N)(CCCN(C)CCc2ccc(O)cc2)C(C)C)cc1OC (configuration not stated) | 4.93 | 4.25 |  |  |
| COc1ccc(C(C#N)(CCCN(C)CCc2ccc(O)c(I)c2)C(C)C)cc1OC (configuration not stated) | 5.07 | 4.48 |  |  |
| COc1ccc(C(C#N)(CCCN(C)CCc2cc(I)c(O)c(I)c2)C(C)C)cc1OC (configuration not stated) | 5.96 | 4.26 |  |  |
| COc1ccc(CCN(C)CCCC(C#N)(c2ccc(OC)c(OC)c2)C(C)C)cc1OC (configuration not stated) [VERAPAMIL] | 4.97 | ≤ 4.00 |  |  |
